Among the data in article PMC8458670 (Slas Discovery, 2022) are IC50 and Kd values, retold here.

The target in one assay is SARS-CoV-2 nsp14 (Severe acute respiratory syndrome coronavirus 2, UniProt P0DTD1). The assay is described as follows: Radiometric nsp14 MTase activity assay. It is filed as biochemical.
Assay [1] deals with nsp14 (amino acids 1-527) (Severe acute respiratory syndrome coronavirus 2, UniProt P0DTD1). The assay is described as follows: Surface plasmon resonance binding to biotinylated nsp14. Also on record: species or system SARS-CoV-2. In short, it runs like this: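 SPR used N-terminally biotinylated nsp14 (aa 1–527) coupled on a CM5 chip, with C-terminally biotinylated SETD3 (aa 1–605) as control. Test compounds were injected at five concentrations (0.6–50 µM, or 0.06–5 µM for some) at 50 µL/min. Running buffer was HBS-EP Plus (10 mM HEPES pH 7.4, 150 mM NaCl, 2 mM EDTA, 0.005% Tween-20) with 0.5% DMSO. Contact time was 60 s and dissociation 120 s, with blank-buffer and DMSO (0.4–0.6%) corrections.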
(In general: In SPR one partner is held on a chip, and binding of the other changes the refractive index at the surface.)

Take `Nc1ncnc2c1ncn2[C@@H]1O[C@H](CSCC[C@H](N)C(=O)O)[C@@H](O)[C@H]1O` [SAH, S-Adenosylhomocysteine]: the IC50 against SARS-CoV-2 nsp14 is 130 ± 30 nM. For the same compound, in assay [1], the affinity, expressed as Kd, was 140 nM.

As a reminder, the IC50 is the midpoint of a concentration-inhibition curve. A higher IC50 goes with a need for much substance. In general, Kd refers to the free concentration of one partner at which half of the binding sites on the other are occupied at equilibrium, for simple one-to-one binding. A low value points to tighter binding.
